M5 ag = CHRM5 agonism in calcium assay | CHO-K1 hM5 cells, Fluo-8 calcium fluorescence; 0% DMSO wells, 100% maximal acetylcholine response | activation, % at 3 µM | hit rate 0.19% among 360,000;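 active = activation above the run's mean over test compounds plus 3 SD, cut at about 23% in these data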;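 note: signal is peak over basal fluorescence ratio across the kinetic read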
Target sequence (P08912 whole entry, looked up): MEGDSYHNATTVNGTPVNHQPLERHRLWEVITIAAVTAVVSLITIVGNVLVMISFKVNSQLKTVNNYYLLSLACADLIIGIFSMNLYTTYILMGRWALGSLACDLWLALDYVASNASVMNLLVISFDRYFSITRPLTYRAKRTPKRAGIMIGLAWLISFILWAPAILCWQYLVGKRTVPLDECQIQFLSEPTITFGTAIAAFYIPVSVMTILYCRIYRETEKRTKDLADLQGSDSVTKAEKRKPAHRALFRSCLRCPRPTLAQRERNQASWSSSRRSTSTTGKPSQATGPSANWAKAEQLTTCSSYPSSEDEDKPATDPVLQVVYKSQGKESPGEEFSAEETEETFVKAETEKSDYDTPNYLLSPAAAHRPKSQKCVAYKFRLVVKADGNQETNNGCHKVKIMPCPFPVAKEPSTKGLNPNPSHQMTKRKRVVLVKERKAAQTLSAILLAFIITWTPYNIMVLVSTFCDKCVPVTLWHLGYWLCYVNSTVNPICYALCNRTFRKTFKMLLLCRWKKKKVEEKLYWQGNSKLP
M4 antag = blocks acetylcholine activation of human M4 receptor. CHO-hM4 cells, ACh EC80, Fluo-8 calcium fluorescence. inhibition, % at 3 µM. hit rate 0.73% among 360,000. P08173. AID 624125;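 active = inhibition above its plate's cutoff, the mean inhibition of sample wells plus 3 SD, cut at about 27% in these data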;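 note: 0% = acetylcholine EC80 with DMSO and 100% = DMSO without agonist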
CHRM5 PAM = positive allosteric modulators of human muscarinic M5 receptor; P08912; CHO-K1 hM5, Fluo-8 calcium, ACh EC20 PAM; 0% = ACh EC20, 100% = ACh EC100; activation, % at 3 µM; hit rate 0.3% among 360,000; AID 624038;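 active = activation above the run cutoff, the mean activation of all test compounds plus 3 SD, cut at about 18% in these data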
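Assay system – human M5 receptor in CHO-K1 cells · Read-out – % activation, ACh-normalized · Technique – Fluo-8 calcium fluorescence · Dosing – single-point, 3 µM nominal · Incubation – Fluo-8 loading 80 min at 37 °C plus 30 min room temperature · Repeats – singlicate, one well per test compound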
M4 PAM = positive allosteric modulators of human muscarinic M4 receptor | P08173 | CHO-K1 hM4/Gqi5, Fluo-8 calcium fluorescence, ACh EC20; 0% = ACh EC20, 100% = maximal ACh | activation, % at 3 µM | hit rate 0.4% among 360,000 | AID 624126;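 active = activation above its plate's cutoff, the mean activation of sample wells plus 3 SD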
M5 antag = blocks acetylcholine activation of human M5 receptor; hit rate 0.59% among 360,000; P08912; CHO-hM5 cells, Fluo-8 calcium fluorescence, ACh EC80; inhibition, % at 3 µM; AID 624040;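 active = inhibition above a per-plate cutoff, the mean of that plate's test compounds plus 3 SD, cut at about 27% in these data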;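 note: 0% = acetylcholine EC80 with DMSO and 100% = DMSO without agonist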
M4 ag = agonists of human muscarinic M4 receptor (CHRM4); activation, % at 3 µM; P08173; AID 624127; hit rate 0.14% among 360,000; CHO-K1 hM4/Gqi5, Fluo-8 calcium fluorescence; vehicle 0%, full acetylcholine response 100%;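 active = activation above the run mean over all test wells plus 3 SD, cut at about 32% in these data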;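 note: peak over basal fluorescence ratio per well then scaled between controls; 0% = DMSO wells and 100% = acetylcholine at EC100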
Active calls of the source: *. Rows were chosen to be rich in hits. Some 1.8% of all compounds tested hit in one or more screens of this group.

SMILES	M5 ag	M4 antag	CHRM5 PAM	M4 PAM	M5 antag	M4 ag
COC(=O)C1CCN(Cc2c(C(=O)N3C[C@@H](C)O[C@@H](C)C3)nc3ccc(Cl)cn23)CC1	-1.8	-8.5	19.2*	11.7	-17.7	-0.2
COc1ccc(CNC(=O)C(=O)NCC2OCCCN2S(=O)(=O)c2cccs2)cc1 (configuration not stated)	-6.0	1.3	-5.8	2.0	18.4	2.5
CC(C)Oc1cccc(-c2cc(C(=O)N3CCN(c4ncccn4)CC3)c3ccccc3n2)c1	9.8	33.7*	-22.1	-21.8	18.2	14.5
COc1ccc2c(c1)C(=O)N1[C@H]3c4cc(C)ccc4OC[C@@H]3[C@H](c3ccccc3)[C@]1(C)C(=O)N2	-3.0	33.6*	-22.6	-10.0	18.2	-0.7
CCCCNc1c(-c2ccc(OC)c(SC3CCCCC3)c2)nc2cc(C)ccn12	-7.8	28.6*	-13.1	-12.1	14.6	7.4
CC(/C=N/n1c(-c2ccc(Cl)cc2)n[nH]c1=S)=C\c1ccco1	2.4	1.8	-3.5	-0.3	1.6	0.1
Cc1ccc(-n2nc3ccc(N)cc3n2)cc1Cl	0.5	9.7	-3.2	-2.7	4.5	-1.0
Cc1ccc(N(Cc2cc3cccc(C)c3[nH]c2=O)S(=O)(=O)c2ccccc2)c(C)c1	-5.8	9.2	-11.5	-4.6	27.9*	7.8
Brc1cc(Cc2nnc(-c3ccccc3)o2)c(Br)s1	0.5	2.6	2.5	14.1	9.5	-0.3
CS(=O)(=O)N1CCCC(c2nc(-c3ccc(S(=O)(=O)NCc4ccccc4)cc3)no2)C1 (configuration not stated)	11.5	33.4*	-16.2	-27.8	28.7*	26.0
CC(C)CC[n+]1ccccc1/C=C/c1ccc(N(C)C)cc1	4.4	21.1	-6.3	-8.4	29.4*	6.2
O=C(COc1ccc([N+](=O)[O-])cc1)Nc1cccc2nsnc12	-3.8	-0.8	-8.0	8.3	14.1	1.9
c1ccc(C(CN2CCOCC2)c2ccccc2)cc1	-7.5	7.0	-3.6	-6.4	99.4*	-1.6
Cc1nc(NC(=O)c2ccc(Br)o2)ccc1Br	-0.4	-4.5	5.5	15.8*	2.0	0.2
CN1C(=O)c2ccc(C(=O)NCc3ccco3)cc2C1=O	-2.6	0.1	-2.4	6.4	1.2	0.9
COc1ccc(S(=O)(=O)N2CCCCC2)cc1NC(=O)CN(C)C1CCCCC1	-6.8	-8.7	3.1	4.2	4.1	3.3
COC(=O)c1ccc(C(=O)NC2CCSc3ccccc32)cc1 (configuration not stated)	-4.4	5.8	2.4	-2.3	-6.1	1.0
CCOC(=O)c1[nH]c2ccc(Br)cc2c1NC(=O)CCN1CCCC(C)(C)C1	-6.4	32.6*	-20.4	-33.7	46.0*	2.7
O=c1c2ccccc2n2c(-c3cccc(F)c3)nnc2n1Cc1ccccc1	-0.8	1.0	-3.1	21.2*	9.0	1.4
CC(Sc1nc(N)cc(=O)[nH]1)C(=O)Nc1ccc(N2CCOCC2)cc1 (configuration not stated)	-1.1	-5.2	-2.8	5.3	3.9	0.8
COc1ccc(/C=N\NC(=O)c2ccc([N+](=O)[O-])cc2)cc1COc1c(F)c(F)cc(F)c1F	-4.0	-0.3	-8.5	-0.9	27.1*	0.1
Cc1ccc(Cl)cc1NC(=O)CCC(=O)Nc1cc(Cl)ccc1C	-3.8	-3.2	24.0*	8.0	-3.7	1.3
O=C(Nc1ncc(Cc2ccc(SC(F)F)cc2)s1)c1ccc(OC(F)F)cc1	2.0	7.1	-2.7	20.8*	15.1	3.4
O=C(/C=C/c1c(F)cccc1Cl)c1ccc(O)cc1	-4.8	39.1*	-7.2	-15.3	10.6	-1.2
CCCCCc1cccnc1	1.0	-1.4	-6.0	0.2	7.9	0.6
OC(C#CCN1CCCC1)(c1ccccc1)c1cccnc1 (configuration not stated)	-21.7	86.0*	-31.2	-17.0	75.6*	-0.1
Cc1c(C(=O)NCCCn2ccnc2)oc2ccccc12	-2.6	-2.3	18.4*	1.5	-5.0	1.0
COc1ccc(/C=C/C(=O)OCC(=O)NCCC2=CCCCC2)cc1S(=O)(=O)N1CCOCC1	-1.3	-1.4	-6.8	-11.8	4.7	9.9

High-throughput results as filed in PubChem BioAssay.
